Screens as filed in PubChem.
CHOP inhibitor = inhibitors of CHOP induction in ER stress response. CHO-K1 CHOP-promoter luciferase, tunicamycin-induced, 15-18 h. AID 2732. actives 3.8% (n = 220,000). inhibition, % at 10 µM;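 active means compounds that reduced the stress-induced luciferase reporter signal by more than about 70% of percent inhibition, limit read from the data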;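 further: 0% = tunicamycin plus vehicle and 100% = wells without tunicamycin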
aDG glyco act = alpha-DG glycosylation activation | activation, % at 10 µM | AID 624168 | actives 0.22% (n = 360,000) | Pro5-aDG cells, alpha-DG glycosylation AlphaScreen (IIH6); 0% Pro5, 100% B10-LARGE cell signal;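 active means activation of at least 8% versus controls, or a plate z-score of at least 8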;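 further: Pro5 are CHO cells carrying HIG-tagged alpha-DG that lacks glycosylation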
CHOP UPR activ = activators of apoptotic arm of unfolded protein response (CHOP) | CHO-CHOP luciferase reporter, UPR activation, luminescence; percent of tunicamycin response over DMSO baseline | activation, % at 10 µM | actives 0.34% (n = 330,000);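 active means at 10 µM dose, activation of 40% or more, normalized to positive control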;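 further: 100% = tunicamycin at 10 µg/mL and 0% = DMSO alone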
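assay system = CHO CHOP reporter cells | amount = 500 CHO-CHOP cells per well | buffer or medium = F12 with 10% FBS | incubation = 16-18 h cell attachment, then 6 h compound exposure, 37 °C | detection = luminescence read with Steady-Glo | read-out = percent activation relative to tunicamycin control | controls = tunicamycin high control, DMSO low control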
UPR XBP1 act = activators of adaptive arm of unfolded protein response (XBP1); CHO-XBP1 luciferase reporter, IRE1-XBP1 UPR activation, luminescence; percent of tunicamycin response, DMSO as zero; activation, % at 20 µM; actives 0.33% (n = 330,000); AID 463104;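 active means versus positive control, 20 µM dose yields 30% or more activation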;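 further: 100% = tunicamycin at 10 µg/mL and 0% = DMSO only wells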
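Material – CHO cell line with stable XBP1 luciferase reporter · Buffer or medium – F12 plus 10% FBS · Compound – single point, 20 µM final compound, 1% DMSO · Schedule – 16-18 h cell attachment at 37 °C, then 6 h compound exposure · Signal – Steady-Glo luminescence read · Benchmarks – high control tunicamycin 10 µg/mL final, low control DMSO vehicle only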
MPTP block = blocks calcium-induced mitochondrial swelling; isolated mouse mitochondria, Ca2+ swelling absorbance, 30 min; inhibition, % at 10 µM; actives 1.4% (n = 360,000); AID 602449;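 active means inhibition of 50% or more, scaled per plate between neutral and stimulator controls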;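 further: 0% = DMSO wells given calcium and 100% = 1 mM EGTA wells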
GRIN3A LBD mod = NR3A (human) ligand-binding domain modulation. AID 1259313. NR3A LBD differential scanning fluorimetry, Tm shift; 0% = protein alone, 100% = glycine-bound protein. Tm shift relative to glycine control, % at 25 µM. actives 2.5% (n = 340,000);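 active means melting temperature shift of at least 10% of the positive control shift, at one fixed dose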
* marks the source's active call; other numbers are inactive results; / = no result given. In the library only some 5.6% were active in any assay of this set; here they are far more common.

SMILES	CHOP inhibitor	aDG glyco act	CHOP UPR activ	UPR XBP1 act	MPTP block	GRIN3A LBD mod
O=C1NN(c2cccc(Br)c2)C(=O)/C1=C\c1ccc(O)cc1	/	-0.1	1.5	3.0	2.0	15.0*
NNC(=O)c1ccc(S(=O)(=O)N2CCc3ccccc32)cc1	/	0.0	1.1	-3.1	0.9	0.1
O=C(COC(=O)C1CC2C=CC1C2)Nc1ccc2c(c1)OC(F)(F)O2 (stereo not given)	90.7*	0.2	4.1	0.9	26.1	-4.9
O=C(N/N=C/c1cccc(F)c1)c1ccc(Cl)cc1	34.7	-0.6	4.5	-1.0	0.4	-11.3
Nc1cc(Cl)ccc1C(=O)OCC(=O)N1CCOCC1	-8.7	0.0	2.2	1.0	-0.3	0.8
O=C(NC1CCCC1)C1c2ccccc2OCC(=O)N1C1CC1 (stereo not given)	/	0.1	/	/	-1.4	/
O=C(Nc1ccccc1Oc1ccccc1)C1CCCC1	36.8	0.3	0.3	0.2	-0.3	-1.2
Cc1ccc(OC(C)C(=O)Nc2ccc(S(=O)(=O)Nc3cc(C)on3)cc2)cc1 (stereo not given)	-14.3	-0.3	-0.1	0.3	-1.1	15.7*
COc1ccc(CN2C(=O)c3ccc(C(=O)O)cc3C2=O)cc1	/	0.0	2.3	-3.2	-0.6	-1.0
CCCn1c(SCC(=O)N2N=C3/C(=C/c4ccc(OC)cc4)CCCC3C2c2ccc(OC)cc2)n[nH]c1=O (stereo not given)	70.7*	-0.4	0.1	1.3	5.1	0.9
S=C(NC1CC1)N1CCc2ccccc2C1	-1.7	0.0	2.2	0.6	-0.9	-0.7
COc1ccc(N/C=C/C(=O)c2cc(OC)c(OC)c(OC)c2)cc1	/	0.0	9.8	28.9	2.5	30.2*
COc1ccccc1/C=C1\CCCC2=C1Nc1nnnn1C2c1ccccc1OC (stereo not given)	83.6*	-0.1	/	/	7.9	-1.6
O=C(Oc1ccc2c(c1)OCO2)C12CC3CC(CC(C3)C1)C2	51.5	-0.4	0.8	-2.6	-1.0	0.4
Cc1ccc(C(=O)OCC(=O)Nc2ccccc2)cc1NC(=O)c1ccco1	1.4	-0.3	4.7	0.9	1.2	-0.1
COc1cc(C(=O)N[C@H](C(=O)NC(C)C23CC4CC(CC(C4)C2)C3)C(C)C)cc(OC)c1OC (stereo not given in full)	74.8*	0.0	0.3	-3.8	0.4	2.1
Nc1c(C(=O)N2CCCCCC2)oc2ccccc12	/	-0.2	3.5	0.9	0.6	3.4
O=c1c2cccnc2[nH]c(=S)n1CCCN1CCN(c2ccccc2F)CC1	88.6*	0.1	-2.0	2.0	0.2	1.4
NC(c1csc(Nc2ccc(C(=O)NCCO)cc2)n1)C1CCCCC1 (stereo not given)	/	-0.1	/	/	0.6	/
CN1CCN(Cc2nc3ccccc3c(=O)n2Cc2nc(-c3ccc4ccccc4c3)cs2)CC1	88.1*	-0.6	/	/	-0.4	1.4
Cc1cc(=O)n2nc(N3CCC(C(=O)NC(C)c4ccccc4)CC3)sc2n1 (stereo not given)	28.3	-0.1	-0.9	-0.2	-2.1	1.9
O=C(NCCO)C(=O)NCC1OCCCN1S(=O)(=O)c1cc(F)ccc1F (stereo not given)	/	0.1	-1.1	-1.0	0.5	136.0*
O=C(O)CN1C(=O)/C(=C\c2cc(Br)ccc2OCc2ccc(F)cc2)SC1=S	/	0.0	-1.2	-6.3	3.5	28.8*
Oc1ccc(/C=N/Nc2cccc3cccnc23)c(O)c1	60.5	-0.2	5.3	12.0	1.5	31.7*
COc1cc(/C=N\NC(=O)c2ccc(-c3ccccc3)cc2)cc(OC)c1O	/	0.6	4.0	2.1	-1.2	11.8*
COCCn1c(SCC(=O)N2CCC(C)CC2)nc2c(c1=O)SCC2	/	-0.1	0.6	-6.1	0.7	11.1*
COc1cc(-c2ccc3cc(OC)c(OC)c(OC)c3c2)cc(OC)c1OC	/	-0.2	/	/	-0.6	/
